In ChEMBL document CHEMBL3872205, “Design, synthesis and evaluation of novel potent angiotensin II receptor 1 antagonists” (Eur J Med Chem, 2016):

How the values were obtained:
Rattus norvegicus = assay: Antihypertensive activity in spontaneous hypertensive rat model assessed as reduction in mean blood pressure at 15 mg/kg, po after 4 hrs; assay type: functional
Method in brief: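 Male SHRs (250 ± 20 g) were randomized, 6 per group. Compound was suspended in 0.5% sodium carboxymethyl cellulose and given orally; vehicle-only negative control. Mean blood pressure was calculated as (SBP − DBP)/3 + DBP from systolic and diastolic readings over the time course. Data are mean ± SD, with p < 0.05 taken as significant.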

[1] = AUC (0 to 72 hrs) in Wistar rat plasma at 30 mg/kg, po by HPLC analysis; assay type: ADME, organism-based; set-up: time < 72 hr, dose 30 mg/kg, route oral
Method in brief: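 Male Wistar rats (180 ± 20 g, n = 6 per group) got one oral dose. Heparinized blood was taken by retro-orbital puncture before dosing and at 0.5–72 h. Plasma was spun at 4000 × g, 4 °C, 10 min, spiked with internal standard and protein-precipitated with acetonitrile. Analysis was reverse-phase C18 HPLC (0.02 mol/L KH2PO4 55%/acetonitrile 45%, 1.0 mL/min). Calibration used 0.1–10 µg/mL, peak-height ratio, weighting concentration^-2.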

[2] = MRT (0 to infinity) in Wistar rat plasma at 30 mg/kg, po by HPLC analysis; assay type: ADME, organism-based
Method in brief: (§1)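 Male Wistar rats (180 ± 20 g), 6 per dose group, each given a single oral dose. Blood was drawn by retro-orbital puncture into heparin at predose and at 0.5, 1, 2, 4, 6, 8, 12, 24, 48 and 72 h, then spun at 4000 × g and 4 °C. Plasma with internal standard was acetonitrile-precipitated, filtered and run on reverse-phase C18 HPLC (0.02 mol/L KH2PO4 55% / acetonitrile 45%, 1.0 mL/min). Calibration standards were 0.1–10 µg/mL, fitted by peak-height ratio with 1/conc² weighting.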

[3] = Half life in Wistar rat plasma at 30 mg/kg, po by HPLC analysis; assay type: ADME, organism-based
[4] = Tmax in Wistar rat plasma at 15 mg/kg, po by HPLC analysis; assay type: ADME, organism-based; method in brief: as §1
[5] = Tmax in Wistar rat plasma at 30 mg/kg, po by HPLC analysis; assay type: ADME, organism-based; method in brief: as §1
[6] = Cmax in Wistar rat plasma at 30 mg/kg, po by HPLC analysis; assay type: ADME, organism-based; set-up: dose 30 mg/kg, route oral
[7] = AUC (0 to infinity) in Wistar rat Heart at 10 mg/kg, po by HPLC analysis; assay type: ADME, organism-based; set-up: dose 10 mg/kg, time infinity, route oral
Method in brief: (§2)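 Wistar rats (180 ± 20 g) were dosed orally at 10, 15 or 30 mg/kg. Heart, liver, spleen, lung, kidney and brain were collected at 0–72 h (n = 6 per point). Tissue was rinsed, blotted and homogenized in saline (0.25 g/1 mL), then spun at 10,000 × g. Supernatant was methanol-extracted, dried under nitrogen at 50 °C, reconstituted in methanol and run on C18 HPLC (acetonitrile 60%/water 40%, 1.0 mL/min).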

[8] = MRT (0 to 72 hrs) in Wistar rat Heart at 15 mg/kg, po by HPLC analysis; assay type: ADME, organism-based
Method in brief: (§3)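 Tissue distribution in male Wistar rats given oral 10, 15 or 30 mg/kg; heart, liver, spleen, lung, kidney and brain collected predose and 0.5–72 h post-dose (n = 6 per time). Tissue rinsed in saline, homogenised 0.25 g/1 mL saline, methanol extraction, dried under nitrogen, reconstituted in methanol. Analysis by reverse-phase C18 HPLC, acetonitrile/water 60:40, 1.0 mL/min, ambient temperature.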

[9] = Half life in Wistar rat Heart at 30 mg/kg, po by HPLC analysis; assay type: ADME, organism-based; method in brief: as §3
[10] = AUC (0 to 72 hrs) in Wistar rat liver at 10 mg/kg, po by HPLC analysis; assay type: ADME, organism-based; set-up: time < 72 hr, dose 10 mg/kg, route oral; method in brief: as §2
[11] = AUC (0 to 72 hrs) in Wistar rat liver at 30 mg/kg, po by HPLC analysis; assay type: ADME, organism-based; set-up: time < 72 hr, dose 30 mg/kg, route oral; method in brief: as §2
[12] = Half life in Wistar rat liver at 10 mg/kg, po by HPLC analysis; assay type: ADME, organism-based; method in brief: as §3
[13] = Half life in Wistar rat liver at 15 mg/kg, po by HPLC analysis; assay type: ADME, organism-based; method in brief: as §3
[14] = Tmax in Wistar rat liver at 30 mg/kg, po by HPLC analysis; assay type: ADME, organism-based
Method in brief: (§4)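 Male Wistar rats (180 ± 20 g) received a single oral dose of 10, 15 or 30 mg/kg. Tissues were collected at 0, 0.5, 1, 2, 4, 6, 8, 12, 24, 48 and 72 h (n = 6 per point). Samples of 0.25 g were rinsed, then homogenized in saline (0.25 g/1 mL) and centrifuged at 10,000 × g. Supernatant was methanol-extracted, dried under nitrogen at 50 °C and reconstituted in methanol. Analysis was by C18 HPLC (acetonitrile 60% / water 40%, 1.0 mL/min).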

[15] = MRT (0 to 72 hrs) in Wistar rat spleen at 15 mg/kg, po by HPLC analysis; assay type: ADME, organism-based; method in brief: as §4
[16] = MRT (0 to 72 hrs) in Wistar rat spleen at 30 mg/kg, po by HPLC analysis; assay type: ADME, organism-based; method in brief: as §4
[17] = MRT (0 to infinity) in Wistar rat spleen at 10 mg/kg, po by HPLC analysis; assay type: ADME, organism-based; method in brief: as §4
[18] = Half life in Wistar rat spleen at 30 mg/kg, po by HPLC analysis; assay type: ADME, organism-based; method in brief: as §3
[19] = Tmax in Wistar rat spleen at 30 mg/kg, po by HPLC analysis; assay type: ADME, organism-based
[20] = Cmax in Wistar rat spleen at 30 mg/kg, po by HPLC analysis; assay type: ADME, organism-based; set-up: dose 30 mg/kg, route oral; method in brief: as §3
[21] = AUC (0 to infinity) in Wistar rat lung at 30 mg/kg, po by HPLC analysis; assay type: ADME, organism-based; set-up: dose 30 mg/kg, route oral, time infinity; method in brief: as §2
[22] = MRT (0 to infinity) in Wistar rat lung at 30 mg/kg, po by HPLC analysis; assay type: ADME, organism-based; method in brief: as §4
[23] = AUC (0 to 72 hrs) in Wistar rat kidney at 10 mg/kg, po by HPLC analysis; assay type: ADME, organism-based; set-up: dose 10 mg/kg, time < 72 hr, route oral; method in brief: as §2
[24] = AUC (0 to infinity) in Wistar rat kidney at 15 mg/kg, po by HPLC analysis; assay type: ADME, organism-based; set-up: dose 15 mg/kg, time infinity, route oral; method in brief: as §2
[25] = MRT (0 to 72 hrs) in Wistar rat kidney at 15 mg/kg, po by HPLC analysis; assay type: ADME, organism-based; method in brief: as §3
[26] = Tmax in Wistar rat kidney at 10 mg/kg, po by HPLC analysis; assay type: ADME, organism-based; method in brief: as §4
[27] = Tmax in Wistar rat kidney at 15 mg/kg, po by HPLC analysis; assay type: ADME, organism-based; method in brief: as §4
[28] = Tmax in Wistar rat kidney at 30 mg/kg, po by HPLC analysis; assay type: ADME, organism-based; method in brief: as §4
[29] = Cmax in Wistar rat kidney at 15 mg/kg, po by HPLC analysis; assay type: ADME, organism-based; set-up: dose 15 mg/kg, route oral; method in brief: as §3
[30] = MRT (0 to 72 hrs) in Wistar rat brain at 15 mg/kg, po by HPLC analysis; assay type: ADME, organism-based; method in brief: as §3
[31] = MRT (0 to infinity) in Wistar rat brain at 30 mg/kg, po by HPLC analysis; assay type: ADME, organism-based; method in brief: as §4
[32] = Tmax in Wistar rat brain at 10 mg/kg, po by HPLC analysis; assay type: ADME, organism-based; method in brief: as §4
[33] = Toxicity in ICR mouse assessed as mortality at 1200 mg/kg, ig after 2 weeks; assay type: organism-based; conditions: in vivo, po
Mus musculus = assay: Toxicity in ICR mouse assessed as untoward reaction at 1200 mg/kg, po after 2 weeks; assay type: organism-based; conditions: in vivo, 336 h

Compound: CCCCC1=NC2(CCCC2)C(=O)N1Cc1ccc2c(ccn2-c2ccccc2-c2nnn[nH]2)c1
- Activity (Rattus norvegicus): 40.62 mmHg
- AUC(0-t) at 72 h [1]: 89500 ng·h/mL
- MRT inf [2]: 16.1 h
- half-life [3]: 9.93 h
- Tmax [4]: 4.33 h
- Tmax [5]: 5 h
- Cmax [6]: 5760 ng/mL
- AUC(0-inf) [7]: 962 ng·h/mL
- MRT last [8]: 16.9 h
- half-life [9]: 20.2 h
- AUC(0-t) at 72 h [10]: 3070 ng·h/mL
- AUC(0-t) at 72 h [11]: 14500 ng·h/mL
- half-life [12]: 2.33 h
- half-life [13]: 1.8 h
- Tmax [14]: 4 h
- MRT last [15]: 9.71 h
- MRT last [16]: 13.3 h
- MRT inf [17]: 30.4 h
- half-life [18]: 13.4 h
- Tmax [19]: 2 h
- Cmax [20]: 1880 ng/mL
- AUC(0-inf) [21]: 2410 ng·h/mL
- MRT inf [22]: 4.1 h
- AUC(0-t) at 72 h [23]: 4340 ng·h/mL
- AUC(0-inf) [24]: 7690 ng·h/mL
- MRT last [25]: 19.4 h
- Tmax [26]: 1.17 h
- Tmax [27]: 2.33 h
- Tmax [28]: 2 h
- Cmax [29]: 210 ng/mL
- MRT last [30]: 11.6 h
- MRT inf [31]: 9.02 h
- Tmax [32]: 6.67 h
- mortality at 336 h [33]: 0%
- Activity (Mus musculus): Non-Toxic
